Reference: ChEMBL document CHEMBL1255365, “In vitro antifungal susceptibility and molecular characterization of clinical isolates of Fusarium verticillioides (F. moniliforme) and Fusarium thapsinum” (2008)
In brackets after ≈: the same amount, converted by molar mass.

Tests used:
Type in all cases: functional
Fusarium verticillioides [1] = test: Antifungal activity against Fusarium moniliforme clade 1 by microdilution method
Procedure, shortened: (§1)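 Clinical isolates grown on potato dextrose agar for 7 days at 25°C. Susceptibility tested by modified NCCLS (2002) broth microdilution reference method for filamentous fungi. Final inoculum 4 × 10^3 to 5 × 10^4 conidia/ml. Final drug ranges: 64–0.12 μg/ml for fluconazole and flucytosine, 128–0.25 μg/ml for micafungin, 16–0.03 μg/ml for the other azoles, amphotericin B and terbinafine.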

[2] = Antifungal activity against Fusarium thapsinum by microdilution method; conditions: Gibberella thapsina; procedure, shortened: as §1
Fusarium verticillioides [3] = test: Antifungal activity against Fusarium moniliforme clade 2 by microdilution method; procedure, shortened: as §1
Fusarium verticillioides [4] = test: Antifungal activity against Fusarium moniliforme clade 3 by microdilution method; procedure, shortened: as §1

Q: Which MIC (Fusarium verticillioides [1]) does the source give for `C[C@@H](n1cnc2cc(Cl)ccc2c1=O)[C@](O)(Cn1cncn1)c1ccc(F)cc1F` [ALBACONAZOLE] here?
A: 3.03 µg/mL (≈ 7.02 µM)

Q: And the MIC [2]?
A: 18.4 µg/mL (≈ 42.6 µM)

Q: What about the MIC (Fusarium verticillioides [3]) of the same molecule?
A: 3.56 µg/mL (≈ 8.24 µM)

Q: And the MIC (Fusarium verticillioides [4])?
A: 5.66 µg/mL (≈ 13.1 µM)

Q: For `C[C@@H]1[C@H](O)[C@@H](C)/C=C/C=C/C=C/C=C/C=C/C=C/C=C/[C@H](O[C@@H]2O[C@H](C)[C@@H](O)[C@H](N)[C@@H]2O)C[C@@H]2O[C@](O)(C[C@@H](O)C[C@@H](O)[C@H](O)CC[C@@H](O)C[C@@H](O)CC(=O)O[C@H]1C)C[C@H](O)[C@H]2C(=O)O` [AMPHOTERICIN B], which MIC (Fusarium verticillioides [1]) is on record?
A: 2.41 µg/mL (≈ 2.61 µM)

Q: What about the MIC [2] of the same molecule?
A: 2.64 µg/mL (≈ 2.86 µM)

Q: And the MIC (Fusarium verticillioides [3])?
A: 2.24 µg/mL (≈ 2.42 µM)

Q: And the MIC (Fusarium verticillioides [4])?
A: 2 µg/mL (≈ 2.16 µM)

Q: Which results are given for `CCC(C)n1ncn(-c2ccc(N3CCN(c4ccc(OCC5COC(Cn6cncn6)(c6ccc(Cl)cc6Cl)O5)cc4)CC3)cc2)c1=O` (configuration not stated) [ITRACONAZOLE]?
A: MIC (Fusarium verticillioides [1]): 12.7 µg/mL (≈ 18 µM); MIC [2]: > 16 µg/mL; MIC (Fusarium verticillioides [3]): > 16 µg/mL; MIC (Fusarium verticillioides [4]): > 16 µg/mL

Q: What does the source list for `CC(=O)N1CCN(c2ccc(OCC3COC(Cn4ccnc4)(c4ccc(Cl)cc4Cl)O3)cc2)CC1` (configuration not stated) [KETOCONAZOLE]?
A: MIC (Fusarium verticillioides [1]): 2 µg/mL (≈ 3.76 µM); MIC [2]: > 16 µg/mL; MIC (Fusarium verticillioides [3]): 8 µg/mL (≈ 15.1 µM); MIC (Fusarium verticillioides [4]): 8 µg/mL (≈ 15.1 µM)

Q: Which results are given for `CC[C@@H]([C@H](C)O)n1ncn(-c2ccc(N3CCN(c4ccc(OC[C@@H]5CO[C@@](Cn6cncn6)(c6ccc(F)cc6F)C5)cc4)CC3)cc2)c1=O` [POSACONAZOLE]?
A: MIC (Fusarium verticillioides [1]): 0.79 µg/mL (≈ 1.13 µM); MIC [2]: > 16 µg/mL; MIC (Fusarium verticillioides [3]): 0.89 µg/mL (≈ 1.27 µM); MIC (Fusarium verticillioides [4]): 1 µg/mL (≈ 1.43 µM)

Q: Which results are given for `C[C@@H](c1nc(-c2ccc(C#N)cc2)cs1)[C@](O)(Cn1cncn1)c1ccc(F)cc1F` [RAVUCONAZOLE]?
A: MIC (Fusarium verticillioides [1]): 1.45 µg/mL (≈ 3.31 µM); MIC [2]: 18.4 µg/mL (≈ 42 µM); MIC (Fusarium verticillioides [3]): 2.24 µg/mL (≈ 5.12 µM); MIC (Fusarium verticillioides [4]): 4 µg/mL (≈ 9.14 µM)

Q: Which MIC (Fusarium verticillioides [1]) does the source give for `CN(C/C=C/C#CC(C)(C)C)Cc1cccc2ccccc12` [TERBINAFINE] here?
A: 0.21 µg/mL (≈ 0.721 µM)

Q: And the MIC [2]?
A: 0.44 µg/mL (≈ 1.51 µM)

Q: And the MIC (Fusarium verticillioides [3])?
A: 0.31 µg/mL (≈ 1.06 µM)

Q: What about the MIC (Fusarium verticillioides [4]) of the same molecule?
A: 0.25 µg/mL (≈ 0.858 µM)

Q: For `C[C@@H](c1ncncc1F)[C@](O)(Cn1cncn1)c1ccc(F)cc1F` [VORICONAZOLE], which MIC (Fusarium verticillioides [1]) is on record?
A: 2 µg/mL (≈ 5.73 µM)

Q: And the MIC [2]?
A: 2.64 µg/mL (≈ 7.56 µM)

Q: And the MIC (Fusarium verticillioides [3])?
A: 2.83 µg/mL (≈ 8.1 µM)

Q: What about the MIC (Fusarium verticillioides [4]) of the same molecule?
A: 2 µg/mL (≈ 5.73 µM)
